Experimental findings from PMC7115619 (European Journal of Medicinal Chemistry, 2015) are described below.

Assay [1] has as its system HHV-2. The assay can be described thus: Plaque reduction assay, pre- and post-infection treatment, HHV-2. As to conditions: Vero, 72 h, read-out: EC50 pre-infection treatment HHV-2. It counts as cell-based, Human Herpesvirus type 2. The method, boiled down:
(§1)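 Vero monolayers (2.5 × 10^4 cells/well) received 100 PFU/well (DENV-2 New Guinea or HHV-2 VR-734-G). Pre-infection: virus/test compound mixture for 1 h at 37 °C, then PBS (pH 7.0) wash and CMC overlay. Post-infection: virus 1 h, wash, then compound in CMC. CMC was 2% for DENV-2 (8 days) and 0.75% for HHV-2 (72 h). Formaldehyde/crystal violet stain, plaques counted. EC50 by linear regression; mean of three experiments.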

For assay [2], the system named is DENV-2. The assay can be described thus: Plaque reduction assay, pre- and post-infection treatment, DENV-2. It counts as cell-based, Dengue virus type 2. As to conditions: Dengue virus, DENV2, Vero, 192 h, read-out: EC50 pre-infection treatment DENV-2. The method, boiled down:
as §1

In assay [3] the test system is Vero cells. The assay can be described thus: MTT cytotoxicity on Vero cells. It counts as cell-based, Cercopithecus aethiops. As to conditions: read-out: IC50 (μM) 72 h, inhibitory concentration of cell proliferation.
The test system of assay [4] is HHV-1 (CDC Atlanta strain). The assay can be described thus: Screening against HHV-1 by end-point titration technique. It counts as cell-based, Human Herpesvirus type 1. As to conditions: Vero cell line; 10 TCID50; 48 h. The method, boiled down:
(§2)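 Vero cells (2.0 × 10^4 cells/well) were grown to ≥80% monolayer. 10 TCID50 virus was mixed with test compound (6.25–50 μg/mL) in DMEM/2% FBS containing CMC: 1% for HHV-1, 0.5% for HHV-2. Mixture held 15 min at room temperature, then incubated at 37 °C: 48 h (HHV-1) or 72 h (HHV-2). Crystal violet/formaldehyde stain, plaques counted. Titer reduction factor: ≥1 × 10^3 relevant, 1 × 10^2 moderate. Two experiments in quadruplicate.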

Assay [5] relates to HHV-2 (VR-734-G strain). The assay can be described thus: Screening against HHV-2 by end-point titration technique. It counts as cell-based, Human Herpesvirus type 2. As to conditions: Vero cell line; 10 TCID50; 72 h. Summed up: as §2

For orientation: EC50 means the concentration giving half of the maximal effect.

“Also recorded” adds a separate entry of the source. Bounds are passed on as bounds.

Turning to `CC(C)c1cc2c(cc1O)[C@@]1(C)CCC[C@@](C)(CN3C(=O)c4ccccc4C3=O)[C@@H]1CC2` [Compound 8], the EC50 in assay [1] and in assay [2] was over 29 µM each time. As for dextran sulfate [DEX-S], the IC50 in assay [3] is over 10 µM. `CC(C)c1cc2c(cc1O)[C@@]1(C)CCC[C@@](C)(C=O)[C@@H]1CC2` [Compound 9, 18-oxoferruginol]: the “Rf, reduction factor of the viral titer, HHV-1” value in assay [4] is given as “did not show activity; also recorded: did not show reduction of viral titer”. The EC50 in assay [1] and in assay [2] was over 20.8 µM each time. On to `Nc1nc2c(ncn2COCCO)c(=O)[nH]1` [ACV, acyclovir], for which the “Rf, reduction factor of the viral titer, HHV-2” value in assay [5] is on record as 10^3.
